Results on one compound are retold here after article PMC4059252 (Journal of Medicinal Chemistry, 2014).

Bounds are passed on as bounds.

This data set can be described thus: Metal cation competition. The format is physicochemical. In outline:
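200 μM ligand (1 mL) was labelled with 30–50 μCi neutralised 89Zr for 1 h at room temperature, and complete labelling was confirmed by radio-TLC. 200 μL aliquots were mixed with 200 μL 1 mM metal salt (e.g. CoCl2) at pH 7.4 and incubated at 37 °C with agitation. Radio-TLC at 1 h, 1, 5, 7 d gave % intact complex. Mean and SD from two experiment sets.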

Turning to `CC(=O)N(O)CCCCCNC(=O)CCC(=O)N(O)CCCCCNC(=O)CCC(=O)N(O)CCCCCN` [DFO, desferrioxamine B], the “^89Zr^4+ released” value was over 50% (after 7 days of incubation with FeCl3) and about 9% (in the presence of Ga^3+).
